Measured values taken from ChEMBL document CHEMBL4814057, “4-4-(Anilinomethyl)-3-[4-(trifluoromethyl)phenyl]-1H-pyrazol-1-ylbenzoic acid derivatives as potent anti-gram-positive bacterial agents” (Eur J Med Chem, 2021).
Values after ≈ are worked out from the molar mass of the structure shown. Active and inactive are the calls of the source. The calls are words filed in the database; no cut-off is given here.

Legend:
Staphylococcus aureus [1] = assay: Antibacterial activity against vancomycin-intermediate resistant Staphylococcus aureus ATCC 700699 assessed as bacterial growth between 7 passages measured 14 to 21 days by broth dilution method; format: functional, organism-based; settings: time 14-21 day
Enterococcus faecalis = assay: Antibacterial activity against vancomycin-intermediate Enterococcus faecalis ATCC 29212 assessed as bacterial growth inhibition by measuring fold increase in MIC after 7 passages by broth dilution method; format: functional, organism-based
Staphylococcus aureus [2] = assay: Inhibition of DNA synthesis in Staphylococcus aureus ATCC 29213 at 8 times MIC measured by liquid scintillation counter; format: functional
In short: (§1)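 Early-exponential cells in CAMHB added to drug (40x stock) in triplicate, with a no-drug control. After 30 min pre-incubation at room temperature, [3H]thymidine 3.0 µCi/tube (DNA) or [3H]uridine 0.5 µCi/tube (RNA) added for 30 min at room temperature. Stopped with cold TCA, precipitate filtered and washed, then scintillation counted.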

Staphylococcus aureus [3] = assay: Antibacterial activity against vancomycin-intermediate susceptible Staphylococcus aureus ATCC 25923 assessed as bacterial growth inhibition between 7 passages by broth dilution method; format: functional, organism-based
Staphylococcus aureus [4] = assay: Inhibition of RNA synthesis in Staphylococcus aureus ATCC 29213 at 8 times MIC measured by liquid scintillation counter; format: functional; in short: as §1
Enterococcus faecium [5] = assay: Antimicrobial activity against vancomycin-resistant Enterococcus faecium clinical isolate 1100440 by CLSI-based broth microdilution assay; format: functional
Enterococcus faecium [6] = assay: Antimicrobial activity against vancomycin-resistant Enterococcus faecium clinical isolate 1094112 by CLSI-based broth microdilution assay; format: functional
Enterococcus faecium [7] = assay: Antimicrobial activity against vancomycin-resistant Enterococcus faecium clinical isolate 1091720 by CLSI-based broth microdilution assay; format: functional
Enterococcus faecium [8] = assay: Antimicrobial activity against vancomycin-resistant Enterococcus faecium clinical isolate 1088051 by CLSI-based broth microdilution assay; format: functional
Staphylococcus aureus [9] = assay: Antimicrobial activity against methicillin-sensitive Staphylococcus aureus clinical isolate 1088626 by CLSI-based broth microdilution assay; format: functional
Staphylococcus aureus [10] = assay: Antimicrobial activity against methicillin-sensitive Staphylococcus aureus clinical isolate 1088105 by CLSI-based broth microdilution assay; format: functional
Enterococcus faecium [11] = assay: Antimicrobial activity against vancomycin-resistant Enterococcus faecium clinical isolate 1091563 by CLSI-based broth microdilution assay; format: functional
Enterococcus faecium [12] = assay: Antimicrobial activity against vancomycin-resistant Enterococcus faecium clinical isolate 1088168 by CLSI-based broth microdilution assay; format: functional
Staphylococcus aureus [13] = assay: Antimicrobial activity against methicillin-sensitive Staphylococcus aureus ATCC 29213 by CLSI-based broth microdilution assay; format: functional
Staphylococcus aureus [14] = assay: Antimicrobial activity against methicillin-sensitive Staphylococcus aureus clinical isolate 1088060 by CLSI-based broth microdilution assay; format: functional
In short: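 Broth microdilution starting at 50 µg/ml with 2-fold serial dilutions; run in triplicate.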

## O=C(O)c1cn(C2CC2)c2cc(N3CCNCC3)c(F)cc2c1=O [CIPROFLOXACIN]
Staphylococcus aureus [1]
  Activity: inactive
Enterococcus faecalis
  Activity: inactive
Staphylococcus aureus [2]
  inhibition (INH): 86.2%
Staphylococcus aureus [3]
  Activity: inactive

## CO[C@H]1/C=C/O[C@@]2(C)Oc3c(C)c(O)c4c(O)c(c(/C=N/N5CCN(C)CC5)c(O)c4c3C2=O)NC(=O)/C(C)=C\C=C\[C@H](C)[C@H](O)[C@@H](C)[C@@H](O)[C@@H](C)[C@H](OC(C)=O)[C@@H]1C [RIFAMPIN]
Staphylococcus aureus [4]
  inhibition (INH): 76.3%

## C[C@@H](O)[C@H]1C(=O)N2C(C(=O)O)=C(S[C@@H]3CN[C@H](C(=O)N(C)C)C3)[C@H](C)[C@H]12 [MEROPENEM]
Enterococcus faecium [5]
  MIC: 4 µg/mL (≈ 10.4 µM)
Enterococcus faecium [6]
  MIC: 8 µg/mL (≈ 20.9 µM)
Enterococcus faecium [7]
  MIC: 8 µg/mL (≈ 20.9 µM)
Enterococcus faecium [8]
  MIC: 2 µg/mL (≈ 5.22 µM)
Staphylococcus aureus [9]
  MIC: 0.06 µg/mL (≈ 0.156 µM)
Staphylococcus aureus [10]
  MIC: 0.12 µg/mL (≈ 0.313 µM)
Enterococcus faecium [11]
  MIC: 2 µg/mL (≈ 5.22 µM)
Enterococcus faecium [12]
  MIC: 4 µg/mL (≈ 10.4 µM)
Staphylococcus aureus [13]
  MIC: 0.06 µg/mL (≈ 0.156 µM)
Staphylococcus aureus [14]
  MIC: 0.06 µg/mL (≈ 0.156 µM)
